Dynein cargo inh = inhibitors of GR-EGFP nuclear translocation, primary screen, dynein cargo transport inhibitor project, imaging, high-content, 3617.4 mouse cells; 0.47% of 220,000 active; test concentration mostly 20 µM; stimulated with dexamethasone, 1 µM; stronger effect = lower value; z-score, hits read low; AID 1381, 2008;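 active = plate z-score of nuclear minus cytoplasmic receptor signal below a set negative limit, without overly bright fluorescence or cell loss, cut at about -3.5 in these data, passing the limit was not always enough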;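 note: z-score of nuclear minus cytoplasmic ring GR-EGFP intensity difference per well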
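Buffer or medium – tet-free medium with charcoal-stripped serum · Signal – automated 10x imaging of fixed Hoechst-stained cells · Also added – dexamethasone agonist, 1.0 µM final, for 30 min · Incubation – induction 48 h, compound 1 h, agonist 30 min · Read-out – GR-EGFP nuclear translocation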
L929 necroptosis = inhibitors of zVAD-triggered necroptosis, primary screen, L929 cells. L929 zVAD necroptosis rescue, ATP luminescence, 24 h; with zVAD 60 µM. viability rescue, % at 10 µM. 0.38% of 220,000 active. AID 1377, 2008;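 active = activation, scaled between plate controls, above about 75%, limit read from the data; inactive = activation under that limit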;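 note: 0% = zVAD with DMSO and 100% = DMSO alone without zVAD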
TNF necrop inh = inhibitors of TNF-alpha triggered necroptosis, primary screen, cell-based, Jurkat FADD-/-, single concentration. Jurkat FADD-/- TNF necroptosis rescue, ATP luminescence, 24 h; 0 = TNF only, 100 = no-TNF cells. activation (protection from cell death), % at 10 µM. 0.068% of 220,000 active. AID 463075, 2010;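 active = activation, meaning protection from cell death, of at least 50% relative to plate controls; inactive = activation below 50%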;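 note: necroptosis triggered by 40 ng/mL TNF-alpha added together with compound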
Mdm2 ligase inh = MDM2-luciferase reporter signal enhancers, primary screen, MDM2 E3 ligase inhibitor project, cell-based, luminescence, 1536-well; E3 ubiquitin-protein ligase Mdm2 (Homo sapiens), Q00987; cell-based MDM2 ubiquitination luciferase reporter, 2 h; 0 = plate control, 100 = twice control, blank-subtracted; signal enhancement, % at 5 µM; 0.11% of 210,000 active; AID 1230, 2008;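 active = signal enhancement of 30% or more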;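 note: luminescence tracks abundance of the self-degrading MDM2-luciferase fusion protein; higher signal means inhibition of MDM2 E3 ligase activity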
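Test system: stable mammalian line carrying autodegrading MDM2–luciferase fusion reporter; quantity: 2000 cells in each well; times: 4 h cell settling then 2 h compound exposure, 37 °C; detection: luminescence with SteadyLite reagent, 15 min at room temperature; evaluation: percent signal gain over controls, blank-subtracted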
Autophagy mod = autophagy modulators in MEF cells, primary screen, imaging, high-content, MEF GFP-LC3; MEF GFP-LC3 puncta imaging; test concentration mostly 10 µM; 0.98% of 190,000 active; calls only at 10 µM (by protocol); AID 463193, 2010;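 active = percentage of spot-positive cells more than 3 SD above its plate mean, without a fluorescence outlier flag or 80% toxicity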;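 note: spot-positive cell cutoff set from DMSO-treated cells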
Hck-Nef inh = inhibitors of Nef-activated human Hck kinase, primary screen, biochemical, Z-Lyte FRET, 384-well, Hck-YEEI; Tyrosine-protein kinase HCK (Homo sapiens), P08631; Recombinant Hck-YEEI plus Nef, Z-Lyte FRET kinase assay; inhibition, % at 20 µM; 0.68% of 220,000 active; AID 463187, 2010;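 active = Hck-Nef kinase inhibition above about 50%, limit read from the data; inactive = inhibition below that limit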;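 note: 0% = DMSO with Hck plus Nef and 100% = Hck alone without Nef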
Target sequence (P08631 whole entry, looked up): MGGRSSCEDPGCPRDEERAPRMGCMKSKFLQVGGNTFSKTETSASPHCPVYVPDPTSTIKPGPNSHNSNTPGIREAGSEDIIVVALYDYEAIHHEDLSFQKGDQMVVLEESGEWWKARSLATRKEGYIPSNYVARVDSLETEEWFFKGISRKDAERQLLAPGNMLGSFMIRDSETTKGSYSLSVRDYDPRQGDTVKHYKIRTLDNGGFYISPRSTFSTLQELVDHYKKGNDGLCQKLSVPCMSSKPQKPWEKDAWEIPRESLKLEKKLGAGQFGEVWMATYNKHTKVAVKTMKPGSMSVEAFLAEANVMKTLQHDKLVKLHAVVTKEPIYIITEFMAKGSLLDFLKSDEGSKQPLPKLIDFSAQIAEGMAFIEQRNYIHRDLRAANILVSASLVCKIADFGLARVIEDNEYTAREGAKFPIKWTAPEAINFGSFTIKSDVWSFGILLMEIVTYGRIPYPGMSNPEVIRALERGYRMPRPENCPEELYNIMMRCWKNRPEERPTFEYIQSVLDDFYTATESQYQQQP
zVAD necrop conf = inhibitors of zVAD-triggered necroptosis in L929, confirmation, L929 cells, duplicate runs; shares compounds with L929 necroptosis; L929 zVAD-induced necroptosis rescue, ATP luminescence, 24 h; activation (protection from necroptosis), % at 10 µM; 16% of 760 active; AID 463117, 2010;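 active = mean protection from necroptosis of at least 50% over duplicate tests; inactive = mean protection below 50%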;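 note: 0% = cells with zVAD alone and 100% = vehicle cells without zVAD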
Active calls of the source: *; i = inactive; x = not tested or not shown; + = active, no number. In the library only some 2.4% were active in any assay of this set; here they are far more common.

SMILES | Dynein cargo inh | L929 necroptosis | TNF necrop inh | Mdm2 ligase inh | Autophagy mod | Hck-Nef inh | zVAD necrop conf
Cc1cc(C(=O)COC(=O)c2ccc(O)cc2)c(C)n1Cc1ccco1 | -0.72 | 75* | -2 | -11 | i | 5 | 2
COc1cc(/C=N/Nc2nc3ccccc3[nH]c2=O)ccc1O | -1.8 | 78* | -3 | -18 | i | 42 | 15
Cc1cc(NCCCN2CCOCC2)n2ncc(-c3ccc(Cl)cc3)c2n1 | -0.4 | 84* | -1 | -7 | i | 2 | 1
Brc1csc(/C=N/Nc2nc3ccccc3s2)c1 | 0.88 | 76* | 7 | -14 | i | -1 | 2
COc1ccc(/C=C/C(=O)C(C(N)=O)=C2SCCS2)cc1 | 3.1 | 1 | 2 | -5 | i | 2 | x
CCOC(=O)C1(C/C(C)=N/NC(N)=O)CC(C)OC1=O (configuration not stated) | 0.076 | 1 | 0 | -5 | i | -4 | x
Cc1ccnc(NC(=O)Nc2cccc(F)c2)c1 | -0.059 | 92* | 7 | -38 | i | 0 | 32
O=[N+]([O-])c1cnccc1Nc1cccc(F)c1 | -0.74 | 0 | -3 | x | i | 0 | x
CCCCC1C(=O)CC[C@H]2[C@@H]1CC(=O)[C@@H]2C/C=C\CCCC(=O)O (some centres not stated) | -2.9 | -2 | -7 | x | i | 2 | x
Cc1ccc(C(=O)NCCSC(C)(C)C)cc1 | 0.31 | -1 | 1 | -8 | i | 2 | x
COc1ccc2nc(NC(=O)CCc3cc(OC)c(OC)c(OC)c3)sc2c1 | 1.8 | 88* | 6 | -24 | i | -1 | 4
c1ccc(CN2CCC(Nc3nc(-c4cccs4)nc4ccccc34)CC2)cc1 | 1.1 | 51 | 10 | -9 | + | 25 | x
O=C(O)c1cc(-c2ccco2)nc2ccccc12 | -0.026 | 1 | 0 | -10 | i | 10 | x
CCN1C(=O)CC(NCc2ccc(S(N)(=O)=O)cc2)C1=O (configuration not stated) | 1.3 | 0 | 0 | -13 | x | 10 | x
CN1CCN(NC(=O)Nc2cccc(Cl)c2Cl)CC1 | 0.14 | 2 | 2 | -10 | + | -5 | x
S=c1[nH]nc(-c2cc(-c3ccccc3)n[nH]2)n1/N=C/c1ccccc1 | 0.15 | 0 | 1 | x | x | 16 | x
CCN(CC)c1ccc(/C=N\NC(N)=O)cc1 | -0.082 | 1 | 0 | -10 | i | 2 | x
Cc1nc(-c2ccccc2)sc1-c1ccn[nH]1 | -0.65 | 80* | 10 | -24 | i | 33 | 40
CC1(C)COC(c2cccc(C3=NC(C)(C)CO3)n2)=N1 | 2.6 | 2 | 0 | 4 | i | 2 | x
O=C(CSc1nnnn1-c1ccc2c(c1)OCCO2)Nc1nc2c(s1)CCCC2 | -0.18 | 84* | 2 | -16 | i | 3 | 74*
Cc1ccc(-n2nnc3c(SCC(=O)N4CCN(c5ccccc5)CC4)ncnc32)cc1 | 0.36 | 1 | -3 | x | i | 0 | x
Cc1c(NS(=O)(=O)c2cccs2)cccc1-c1nc2cccnc2s1 | 0.37 | 0 | -1 | -9 | x | 6 | x
Nc1cc(N)nc(CS)n1 | 0.38 | 0 | 0 | -9 | x | 5 | x
Cc1nc(Cl)c(Cl)n1CCOc1ccccc1 | -0.18 | 1 | 4 | -5 | x | 24 | x
Cc1ccc2c(c1)N(C(=O)NC1CCCCC1)C(C)(C)CC2C (configuration not stated) | -0.83 | 82* | 16 | x | i | -1 | 81*
SMILES | Dynein cargo inh | L929 necroptosis | TNF necrop inh | Mdm2 ligase inh | Autophagy mod | Hck-Nef inh | zVAD necrop conf
S=c1[nH]nc(-c2ccco2)n1/N=C/C(Cl)=C/c1ccccc1 | -1.3 | 77* | -9 | -3 | x | -5 | 4
CCCc1cc(-c2[nH]ncc2-c2ccc(C(=O)OCC)o2)c(O)cc1O | 0.28 | 0 | -12 | -10 | i | 32 | x
Cc1[nH]c(=O)[nH]c(=O)c1S(=O)(=O)N1CCC(C(=O)N2CCN(c3cccc(C(F)(F)F)c3)CC2)CC1 | 0.28 | 2 | 1 | -4 | i | -1 | x
Cc1nnc(SCc2ccc([N+](=O)[O-])cc2)o1 | -0.25 | 1 | 16 | -12 | i | 20 | x
COC(=O)CCc1c(C)[nH]c(C(=O)OCc2ccccc2)c1C | 0.033 | 76* | -1 | -15 | i | 0 | 1
CCc1ccc(C(=O)/C=C2\Sc3ccccc3NC2=O)cc1 | -0.6 | 0 | -1 | -11 | i | 7 | x
Cc1cc(C(=O)NCCCN2CC(C)CC(C)C2)n(-c2ccccc2)n1 (configuration not stated) | 1.5 | 1 | 2 | -21 | i | 3 | x
CC(=O)n1nc(-c2ccccc2)nc1NCc1cccs1 | -0.23 | 86* | 2 | 7 | i | 18 | 5
O=C(Nc1ccc(-c2csc(Nc3ccc(Cl)cc3)n2)cc1)c1cccc(C(F)(F)F)c1 | -0.77 | 82* | 8 | 16 | x | 15 | 39
N#CCc1ccc(NC(=O)/C=C/c2ccc([N+](=O)[O-])o2)cc1 | -0.76 | 85* | -13 | 18 | i | 23 | 0
COc1ccc(N(CC(=O)N/N=C(\C)CCc2ccccc2)S(=O)(=O)c2ccc(C)cc2)cc1 | 1.6 | 0 | 2 | -18 | x | 2 | x
N#Cc1c(N)nc2c(c1-c1ccccc1)CCC2 | 0.19 | 79* | -5 | -15 | i | 36 | 8
C(=N\Nc1nc2ccccc2[nH]1)/c1ccncc1 | 0.88 | 78* | 30 | -5 | i | 16 | 51*
CCc1c(C)c(C#N)c2nc3ccccc3n2c1Cl | -1.1 | 12 | -17 | 44* | i | 4 | x
Cc1cccc(NC(=O)Nc2cc(C)cc(C)n2)c1 | 1.7 | 76* | 0 | -89 | i | 0 | 3
O=C(/C=C/c1cccc(Cl)c1)NCc1cccs1 | -0.37 | 1 | 1 | -7 | i | 0 | x
CNc1ccccc1C(=O)OCC(C)=O | -0.67 | 9 | 1 | x | i | -1 | x
